Assay results reported in ChEMBL document CHEMBL4390645, “Novel prenyloxy chalcones as potential leishmanicidal and trypanocidal agents: Design, synthesis and evaluation” (Eur J Med Chem, 2019).
pIC50: −log10 of the molar value. Calls of active or inactive are those of the source. The calls are words filed in the database; no cut-off is given here.

What was measured:
Leishmania mexicana [1] = assay: Antileishmanial activity against Leishmania mexicana MNYC-BZ/62/M379 promastigotes assessed as metabolic inhibition at 10 ug/ml after 24 hrs by MTT assay relative to control; assay type: functional; conditions: MNYC-BZ/62/M379, 24 h
How it was run: (§1)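 Stationary-phase (7-day) metacyclic promastigotes, 5 x 10^5 per well in 100 µL RPMI 1640 with 10% heat-inactivated FBS and penicillin-streptomycin. Compounds from 10 mg/mL DMSO stock, diluted in PBS. Screen at 10 µg/mL in triplicate; actives serially diluted from 20 µg/mL. 27°C, dark, 24 h, then MTT 24 h. SDS/HCl solubilization, A570 vs blank. IC50 by Probit. Amphotericin B reference.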

Trypanosoma cruzi [2] = assay: Antitrypanosomal activity against Trypanosoma cruzi MHOM/MX/1994/INC5 epimastigotes assessed as metabolic inhibition at 10 ug/ml after 24 hrs by MTT assay relative to control; assay type: functional; conditions: MHOM/MX/1994/INC5, 24 h
Leishmania major = assay: Antileishmanial activity against Leishmania major amastigotes; assay type: functional, organism-based
Leishmania donovani = assay: Antileishmanial activity against Leishmania donovani amastigotes; assay type: functional, organism-based
[3] = Cytotoxicity against mouse J774.A1 cells assessed as reduction in cell viability measured after 20 hrs by MTT assay; assay type: cell-based
How it was run: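 J774A.1 macrophages, 5x10^4/well, preincubated 24 h at 37 °C, 5% CO2. Compounds at several concentrations in triplicate for 20 h, untreated cells as control. MTT added for 4 h, then 10% SDS/0.01N HCl, absorbance read. CC50 by Probit concentration-response.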

[4] = Selectivity index, ratio of CC50 for mouse J774.A1 cells to IC50 for antitrypanosomal activity against Trypanosoma cruzi MHOM/MX/1994/INC5 epimastigotes; assay type: toxicity; conditions: read-out: Ratio CC50/IC50
How it was run: (§2)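 SI = CC50 (J774A.1, 20 h MTT) divided by parasite IC50 (24 h MTT), both Probit-derived.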

Trypanosoma cruzi [5] = assay: Antitrypanosomal activity against Trypanosoma cruzi MHOM/MX/1994/INC5 epimastigotes assessed as growth inhibition measured after 24 hrs by MTT assay; assay type: functional, organism-based; conditions: MHOM/MX/1994/INC5, 24 h
Leishmania mexicana [6] = assay: Induction of morphological changes in Leishmania mexicana MNYC-BZ/62/M379 promastigotes assessed as rounded cells at 3 multiples of IC50 concentration and measured after 24 hrs by giemsa staining using light microscopic method; assay type: functional, organism-based
Leishmania mexicana [7] = assay: Induction of morphological changes in Leishmania mexicana MNYC-BZ/62/M379 promastigotes assessed as decrease in cell density at 1.25 to 20 ug/ml measured after 24 hrs by giemsa staining using light microscopic method; assay type: functional, organism-based
How it was run: (§3)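 Parasites exposed 24 h to a range of compound concentrations, Giemsa-stained, examined by light microscopy at 100x for morphology and cell density.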

[8] = Selectivity index, ratio of CC50 for mouse J774.A1 cells to IC50 for antileishmanial activity against Leishmania mexicana MNYC-BZ/62/M379 promastigotes; assay type: toxicity; conditions: read-out: Ratio CC50/IC50; how it was run: as §2
Leishmania mexicana [9] = assay: Induction of morphological changes in Leishmania mexicana MNYC-BZ/62/M379 promastigotes assessed as cell death at 3 multiples of IC50 concentration and measured after 24 hrs by giemsa staining using light microscopic method; assay type: functional, organism-based
Leishmania mexicana [10] = assay: Induction of morphological changes in Leishmania mexicana MNYC-BZ/62/M379 promastigotes assessed as decrease in flagella length at 3 multiples of IC50 concentration and measured after 24 hrs by giemsa staining using light microscopic method; assay type: functional, organism-based
Trypanosoma cruzi [11] = assay: Induction of morphological changes in Trypanosoma cruzi MHOM/MX/1994/INC5 epimastigotes assessed as decrease in cell density measured after 24 hrs by giemsa staining using light microscopic method; assay type: functional, organism-based; how it was run: as §3
Leishmania mexicana [12] = assay: Antileishmanial activity against Leishmania mexicana MNYC-BZ/62/M379 promastigotes assessed as growth inhibition measured after 24 hrs by MTT assay; assay type: functional, organism-based; conditions: MNYC-BZ/62/M379, 24 h; how it was run: as §1
Leishmania mexicana [13] = assay: Antileishmanial activity against Leishmania mexicana MNYC-BZ/62/M379 promastigotes assessed as metabolic inhibition at 0.5 ug/ml after 24 hrs by MTT assay relative to control; assay type: functional; conditions: MNYC-BZ/62/M379, 24 h

COc1ccc(/C=C/C(=O)c2ccc(OCC=C(C)C)c(OC)c2)cc1
inhibition at 10 µg/mL (Leishmania mexicana [1]): 1%
inhibition at 10 µg/mL (Trypanosoma cruzi [2]): 7.9%

CC(C)=CCOc1ccccc1/C=C/C(=O)c1ccccc1
pIC50 (Leishmania major): 4.05 to 5.85
pIC50 (Leishmania donovani): 4.05 to 5.85

COc1ccc(/C=C/C(=O)c2ccc(OCC=C(C)C)c(OC)c2)cc1OC
inhibition at 10 µg/mL (Leishmania mexicana [1]): 15.6%
inhibition at 10 µg/mL (Trypanosoma cruzi [2]): 25.3%

CC1CS(=O)(=O)CCN1/N=C/c1ccc([N+](=O)[O-])o1 (stereo not drawn) [NIFURTIMOX]
CC50 at 20 h [3]: 201 µM
selectivity ratio [4]: 23.1
pIC50 (Trypanosoma cruzi [5]): 5.06

COc1cc(/C=C/C(=O)c2cc(OC)c(OC)c(OC)c2)ccc1OCC=C(C)C
inhibition at 10 µg/mL (Leishmania mexicana [1]): 71.3%
inhibition at 10 µg/mL (Trypanosoma cruzi [2]): 84%
Activity (Leishmania mexicana [6]): Active
Activity (Leishmania mexicana [7]): Active
selectivity ratio [8]: 80.9
Activity (Leishmania mexicana [9]): Active
CC50 at 20 h [3]: 1310 µM
Activity (Leishmania mexicana [10]): Active
selectivity ratio [4]: 75.1
Activity (Trypanosoma cruzi [11]): Dose-dependent effect
pIC50 (Leishmania mexicana [12]): 4.79
pIC50 (Trypanosoma cruzi [5]): 4.76

COc1cc(/C=C/C(=O)c2cc(OC)c(OC)c(OC)c2)ccc1OC/C=C(\C)CCC=C(C)C
inhibition at 10 µg/mL (Leishmania mexicana [1]): 11.3%
inhibition at 10 µg/mL (Trypanosoma cruzi [2]): 31.6%

O=C(Cn1ccnc1[N+](=O)[O-])NCc1ccccc1 [BENZNIDAZOLE]
inhibition at 10 µg/mL (Trypanosoma cruzi [2]): 77.4%
CC50 at 20 h [3]: 352 µM
pIC50 (Trypanosoma cruzi [5]): 4.37

COc1cc(/C=C/C(=O)c2ccc(O)cc2)ccc1OC/C=C(\C)CCC=C(C)C
inhibition at 10 µg/mL (Leishmania mexicana [1]): 17.6%
inhibition at 10 µg/mL (Trypanosoma cruzi [2]): 20.4%

COc1cc(/C=C/C(=O)c2ccc(O)cc2)ccc1OCC=C(C)C
inhibition at 10 µg/mL (Leishmania mexicana [1]): 17.7%
inhibition at 10 µg/mL (Trypanosoma cruzi [2]): 23.8%

COc1cc(C(=O)/C=C/c2cc(OC)c(OC)c(OC)c2)ccc1OC/C=C(\C)CCC=C(C)C
inhibition at 10 µg/mL (Leishmania mexicana [1]): 2.1%
inhibition at 10 µg/mL (Trypanosoma cruzi [2]): -0.8%

COc1cc(/C=C/C(=O)c2ccc(OCC=C(C)C)c(OC)c2)ccc1OCC=C(C)C
inhibition at 10 µg/mL (Leishmania mexicana [1]): 3.9%
inhibition at 10 µg/mL (Trypanosoma cruzi [2]): 20%

COc1cc(C(=O)/C=C/c2ccc(O)cc2)ccc1OC/C=C(\C)CCC=C(C)C
inhibition at 10 µg/mL (Leishmania mexicana [1]): 4.9%
inhibition at 10 µg/mL (Trypanosoma cruzi [2]): -5.5%

COc1ccc(C(=O)/C=C/c2ccc(OCC=C(C)C)c(OC)c2)cc1OC
inhibition at 10 µg/mL (Leishmania mexicana [1]): 48.3%
inhibition at 10 µg/mL (Trypanosoma cruzi [2]): 11.8%
selectivity ratio [8]: 55.1
CC50 at 20 h [3]: 1750 µM
pIC50 (Leishmania mexicana [12]): 4.50

COc1ccc(C(=O)/C=C/c2ccc(OCC=C(C)C)c(OC)c2)cc1
inhibition at 10 µg/mL (Leishmania mexicana [1]): 25.5%
inhibition at 10 µg/mL (Trypanosoma cruzi [2]): 2.6%

COc1ccc(C(=O)/C=C/c2ccc(OC/C=C(\C)CCC=C(C)C)c(OC)c2)cc1
inhibition at 10 µg/mL (Leishmania mexicana [1]): 0.7%
inhibition at 10 µg/mL (Trypanosoma cruzi [2]): 13.7%

COc1cc(/C=C/C(=O)c2ccc(OC/C=C(\C)CCC=C(C)C)c(OC)c2)ccc1OC/C=C(\C)CCC=C(C)C
inhibition at 10 µg/mL (Leishmania mexicana [1]): 1%
inhibition at 10 µg/mL (Trypanosoma cruzi [2]): 45%
CC50 at 20 h [3]: 1020 µM
selectivity ratio [4]: 33.5
pIC50 (Trypanosoma cruzi [5]): 4.52

COc1cc(C(=O)/C=C/c2cc(OC)c(OC)c(OC)c2)ccc1OCC=C(C)C
inhibition at 10 µg/mL (Leishmania mexicana [1]): 59.1%
inhibition at 10 µg/mL (Trypanosoma cruzi [2]): 80.3%
selectivity ratio [8]: 1.24
CC50 at 20 h [3]: 25.6 µM
selectivity ratio [4]: 1.43
pIC50 (Leishmania mexicana [12]): 4.68
pIC50 (Trypanosoma cruzi [5]): 4.75

COc1ccc(/C=C/C(=O)c2ccc(OC/C=C(\C)CCC=C(C)C)c(OC)c2)cc1OC
inhibition at 10 µg/mL (Leishmania mexicana [1]): 27.3%
inhibition at 10 µg/mL (Trypanosoma cruzi [2]): 28.3%

COc1ccc(/C=C/C(=O)c2ccc(OC/C=C(\C)CCC=C(C)C)cc2)cc1
pIC50 (Leishmania major): 4.05 to 5.85
pIC50 (Leishmania donovani): 4.05 to 5.85

CC(C)=CCC/C(C)=C/COc1cccc(/C=C/C(=O)c2ccccc2)c1
pIC50 (Leishmania major): 4.05 to 5.85
pIC50 (Leishmania donovani): 4.05 to 5.85

COc1cc(/C=C/C(=O)c2ccc(OC/C=C(\C)CCC=C(C)C)c(OC)c2)ccc1OCC=C(C)C
inhibition at 10 µg/mL (Leishmania mexicana [1]): -8%
inhibition at 10 µg/mL (Trypanosoma cruzi [2]): 43.9%
CC50 at 20 h [3]: 825 µM
selectivity ratio [4]: 27.4
pIC50 (Trypanosoma cruzi [5]): 4.52

CC(C)=CCC/C(C)=C/COc1ccccc1/C=C/C(=O)c1ccccc1
pIC50 (Leishmania major): 4.05 to 5.85
pIC50 (Leishmania donovani): 4.05 to 5.85

C[C@@H]1[C@H](O)[C@@H](C)/C=C/C=C/C=C/C=C/C=C/C=C/C=C/[C@H](O[C@@H]2O[C@H](C)[C@@H](O)[C@H](N)[C@@H]2O)C[C@@H]2O[C@](O)(C[C@@H](O)C[C@@H](O)[C@H](O)CC[C@@H](O)C[C@@H](O)CC(=O)O[C@H]1C)C[C@H](O)[C@H]2C(=O)O [AMPHOTERICIN B]
inhibition at 0.5 µg/mL (Leishmania mexicana [13]): 99%
selectivity ratio [8]: 216
CC50 at 20 h [3]: 60.7 µM
pIC50 (Leishmania mexicana [12]): 6.55

COc1ccc(/C=C/C(=O)c2ccc(OC/C=C(\C)CCC=C(C)C)c(OC)c2)cc1
inhibition at 10 µg/mL (Leishmania mexicana [1]): 0%
inhibition at 10 µg/mL (Trypanosoma cruzi [2]): -11.6%

CC(C)=CCC/C(C)=C/CC/C(C)=C/COc1ccccc1/C=C/C(=O)c1ccccc1
pIC50 (Leishmania major): 4.05 to 5.85
pIC50 (Leishmania donovani): 4.05 to 5.85

CC(C)=CCC/C(C)=C/CC/C(C)=C/COc1cccc(/C=C/C(=O)c2ccccc2)c1
pIC50 (Leishmania major): 4.05 to 5.85
pIC50 (Leishmania donovani): 4.05 to 5.85

COc1ccc(C(=O)/C=C/c2ccc(OC/C=C(\C)CCC=C(C)C)c(OC)c2)cc1OC
inhibition at 10 µg/mL (Leishmania mexicana [1]): 13.5%
inhibition at 10 µg/mL (Trypanosoma cruzi [2]): 22%

COc1cc(C(=O)/C=C/c2ccc(OC/C=C(\C)CCC=C(C)C)c(OC)c2)ccc1OCC=C(C)C
inhibition at 10 µg/mL (Leishmania mexicana [1]): -3.2%
inhibition at 10 µg/mL (Trypanosoma cruzi [2]): 33.2%

CC(C)=CCOc1cccc(/C=C/C(=O)c2ccccc2)c1
pIC50 (Leishmania major): 4.05 to 5.85
pIC50 (Leishmania donovani): 4.05 to 5.85

COc1cc(C(=O)/C=C/c2ccc(O)cc2)ccc1OCC=C(C)C
inhibition at 10 µg/mL (Leishmania mexicana [1]): 4.6%
inhibition at 10 µg/mL (Trypanosoma cruzi [2]): 16.3%
